# Activity calls are given as the source filed them. The calls are words filed in the database; no cut-off is given here.
# Assays:
# [1] = Cytotoxicity against human A549 cells assessed as decrease in cell viability after 48 hrs by MTT assay; type: functional, cell-based; conditions: A549, 48 h
# Outline: (§1)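 Cells kept in DMEM/F12 with 10% FBS, 2 mM glutamine, penicillin/streptomycin at 37 °C, 5% CO2; exponential-phase cells seeded at 1 × 10^4/well for 24 h. Treated at 0.2, 2 and 20 μg/mL for 48 h at 37 °C; vehicle controls = 100% viability. Formazan dissolved in DMSO, read at 570 nm (620 nm reference). IC50 by four-parameter logistic fit, ≥3 independent measurements, ±95% CI.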
# MDA-MB-231 [2] = experiment: Induction of autophagy in human MDA-MB-231 cells assessed as decrease in p62 levels at 2 times IC50 after 24 to 48 hrs by immunoblot analysis; type: functional, cell-based
# Outline: (§2)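 Cells seeded at 2.5 × 10^5/well, treated 24 h later at 1/2 IC50, IC50 and 2× IC50 (legend says 24 h, methods 48 h). Controls: MG132 4.76 μg/mL, BafA1 0.1 μg/mL, DMSO. Lysed in RIPA with protease inhibitors, BCA protein assay, 30 μg on 15% Tris/glycine SDS-PAGE. Blotted for LC3-I/II, p62 and polyubiquitinated proteins with HRP secondary and ECL detection.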
# [3] = Cytotoxicity against human U87MG cells assessed as decrease in cell viability after 48 hrs by MTT assay; type: functional, cell-based, U-87MG ATCC; conditions: U-87 MG; outline: as §1
# [4] = Cytotoxicity against human MDA-MB-231 cells assessed as decrease in cell viability after 48 hrs by MTT assay; type: functional, cell-based; conditions: MDA-MB-231, 48 h; outline: as §1
# [5] = Cytotoxicity against human HeLa cells assessed as decrease in cell viability after 48 hrs by MTT assay; type: functional, cell-based; outline: as §1
# Homo sapiens [6] = species: Homo sapiens; experiment: Induction of autophagy in human 253JBV cells assessed as vacuole formation at 20 ug/ml after 48 hrs by microscopy; type: functional, cell-based
# Outline: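 Bladder cells grown 48 h untreated or with 20 μg/mL test agent, then inspected for morphology and vacuoles by inverted light microscopy against the control group.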
# MDA-MB-231 [7] = experiment: Induction of autophagy in human MDA-MB-231 cells assessed as conversion of LC3-1 to LC3-2 at IC50 to 2 times IC50 after 24 to 48 hrs by immunoblot analysis; type: functional, cell-based; outline: as §2
# [8] = Cytotoxicity against human MPanc96 cells assessed as decrease in cell viability after 48 hrs by MTT assay; type: functional, cell-based; conditions: MPANC96, 48 h; outline: as §1
# [9] = Cytotoxicity against human MCF7 cells assessed as decrease in cell viability after 48 hrs by MTT assay; type: functional, cell-based; conditions: MCF7, 48 h; outline: as §1
# [10] = Cytotoxicity against human Caco2 cells assessed as decrease in cell viability after 48 hrs by MTT assay; type: functional, cell-based; conditions: Caco-2, 48 h; outline: as §1
# MDA-MB-231 [11] = experiment: Induction of autophagy in human MDA-MB-231 cells assessed as decrease in polyubiquitinated protein levels at IC50 to 2 times IC50 after 24 to 48 hrs by immunoblot analysis; type: functional, cell-based; outline: as §2
# Homo sapiens [12] = species: Homo sapiens; experiment: Induction of autophagy in human 253JBV cells assessed as decrease in p62 levels at 2 times IC50 after 24 to 48 hrs by immunoblot analysis; type: functional, cell-based; outline: as §2
# HeLa [13] = experiment: Induction of autophagy in human HeLa cells assessed as conversion of LC3-1 to LC3-2 at IC50 to 2 times IC50 after 24 to 48 hrs by immunoblot analysis; type: functional, cell-based; outline: as §2
# Homo sapiens [14] = species: Homo sapiens; experiment: Induction of autophagy in human 253JBV cells assessed as conversion of LC3-1 to LC3-2 at IC50 to 2 times IC50 after 24 to 48 hrs by immunoblot analysis; type: functional, cell-based; outline: as §2
# Homo sapiens [15] = species: Homo sapiens; experiment: Induction of autophagy in human 253JBV cells assessed as decrease in polyubiquitinated protein levels at IC50 after 24 to 48 hrs by immunoblot analysis; type: functional, cell-based; outline: as §2
# [16] = Cytotoxicity against HEK293 cells assessed as decrease in cell viability after 48 hrs by MTT assay; type: toxicity, cell-based; conditions: human; outline: as §1
# [17] = Cytotoxicity against human PC3 cells assessed as decrease in cell viability after 48 hrs by MTT assay; type: functional, cell-based; conditions: PC-3, 48 h; outline: as §1
# [18] = Cytotoxicity against human 253JBV cells assessed as decrease in cell viability after 48 hrs by MTT assay; type: functional, cell-based; outline: as §1
# HeLa [19] = experiment: Induction of autophagy in human HeLa cells assessed as decrease in p62 levels at IC50 after 24 to 48 hrs by immunoblot analysis; type: functional, cell-based; outline: as §2
# HeLa [20] = experiment: Induction of autophagy in human HeLa cells assessed as decrease in p62 levels at IC50 after 24 to 48 hrs by immunoblot analysis
SMILES,IC50 [1] [µM],Activity (MDA-MB-231 [2]),IC50 [3] [µM],IC50 [4] [µM],IC50 [5] [µM],Activity (Homo sapiens [6]),Activity (MDA-MB-231 [7]),IC50 [8] [µM],IC50 [9] [µM],IC50 [10] [µM],Activity (MDA-MB-231 [11]),Activity (Homo sapiens [12]),Activity (HeLa [13]),Activity (Homo sapiens [14]),Activity (Homo sapiens [15]),IC50 at 48 h [16] [µM],IC50 [17] [µM],IC50 [18] [µM],Activity (HeLa [19]),Activity (HeLa [20])
C/C(=C\CC/C(C)=C/Cc1cc(C(=O)O)ccc1N)CC/C=C(\C)CC/C=C(\C)CCC(=O)O,25.8,Active,> 42.8,12.9,18.2,Active,Active,36.4,> 42.8,25.9,Active,Active,Active,Active,Active,6.45,42.3,36.5,Active,Active
C=C1C(=O)O[C@@H]2C3O[C@]3(C)CC/C=C(\C)CC[C@@H]12 (stereo not given in full),22,,4.86,4.36,23.1,,,20.3,27.7,23.4,,,,,,3.1,13,25.3,,

# Source: ChEMBL document CHEMBL3853311, “Deuterium-Labeled Precursor Feeding Reveals a New pABA-Containing Meroterpenoid from the Mango Pathogen Xanthomonas citri pv. mangiferaeindicae” (J Nat Prod, 2016)
